SKN-1 inh: blocks SKN-1 activity in C. elegans | C. elegans VP596 Pgst-4::GFP/RFP ratio, acrylamide-induced, 24 h | inhibition, % at 21.8 µM | hit rate 0.49% among 360,000;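 active means interference check ratio from 0.5 to 1.5 plus GFP to RFP signal ratio inhibition reaching or exceeding a fixed threshold, cut at about 30% in these data, passing the limit was not always enough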
ATG4B inh: inhibitors of human ATG4B cysteine protease. Q9Y4P1. ATG4B cleavage of LC3-PLA2, NBD-HPC fluorescence, 1 h. inhibition, % at 8.33 µM. hit rate 0.51% among 340,000. AID 504462; in the data active means inhibition above about 40%
Target sequence (Q9Y4P1 whole entry, looked up): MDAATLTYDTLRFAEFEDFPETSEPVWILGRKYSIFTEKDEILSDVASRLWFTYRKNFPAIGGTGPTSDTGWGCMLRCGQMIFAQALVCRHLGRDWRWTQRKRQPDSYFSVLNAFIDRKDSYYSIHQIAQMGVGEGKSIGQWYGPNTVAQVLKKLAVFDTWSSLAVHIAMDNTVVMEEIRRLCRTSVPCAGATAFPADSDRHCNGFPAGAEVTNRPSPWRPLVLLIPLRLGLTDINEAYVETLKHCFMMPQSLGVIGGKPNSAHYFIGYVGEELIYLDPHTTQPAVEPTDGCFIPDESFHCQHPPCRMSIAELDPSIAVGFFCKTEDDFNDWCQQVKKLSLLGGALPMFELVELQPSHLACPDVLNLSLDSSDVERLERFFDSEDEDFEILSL
MPTP inh: permeability transition pore inhibition | isolated mouse mitochondria, Ca2+ swelling absorbance, 30 min | hit rate 1.4% among 360,000 | inhibition, % at 10 µM;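 active means inhibition of 50% or more, scaled per plate between neutral and stimulator controls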
MT1-MMP act inh: inhibitors of human MT1-MMP activation | P50281 | HT1080 RFP-PRO-GFP cells, GFP/RFP ratio fluorescence, overnight; percent of plate control window, DMSO zero | GFP/RFP ratio change, % at 20 µM | hit rate 0.061% among 360,000;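 active means GFP/RFP ratio change of at least 30% with cell ATP level not reduced by more than half and red fluorescence within 50% of control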
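Material: RFP-PRO-GFP reporter HT1080 cells. Dosing: single-point 20 µM compound, 1% DMSO. Controls: DMSO and RFP-L50D-GFP cell wells. Timing: cells overnight before dosing, compound overnight, 37 °C, 5% CO2. Measure: GFP/RFP fluorescence ratio.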
Rh123 counter: Rhodamine 123 counter-screen of mitochondrial pore hits | AID 624504 | shares compounds with MPTP inh | hit rate 78% among 5,000 | inhibition, % at 10 µM | isolated mitochondria, membrane potential, Rhodamine 123 fluorescence; in the data active means inhibition above about 22%
MPTP abs DR: dose response confirmation of mitochondrial permeability transition pore inhibitors; IC50, µM; isolated mitochondria swelling, absorbance; AID 651561; shares compounds with MPTP inh; hit rate 58% among 780; in the data active means IC50 below about 20 µM
MPTP counter DR: active in counter-screen for permeability transition pore inhibitors; shares compounds with MPTP inh; isolated mitochondria counterscreen, fluorescence read-out; IC50, µM; hit rate 49% among 780; in the data active means IC50 below about 80 µM
Numbers stand for hits; - = inactive; . = no result shown. Sampled rows, rich in hits. Any-hit rate of the full collection: about 2.3%.

SMILES	SKN-1 inh	ATG4B inh	MPTP inh	MT1-MMP act inh	Rh123 counter	others
CCCOc1ccc(NC(=O)c2c(-c3ccccc3)noc2C)cc1	-	-	-	-	.
Cc1sc(NC(=S)NC(=O)c2ccccc2)c(C#N)c1C	-	-	69.6	-	84.3
O=C(NCc1ccco1)c1ccccc1NS(=O)(=O)c1cccs1	-	-	-	-	.
CC(=O)N1CCN(C(=S)c2ccc([N+](=O)[O-])cc2)CC1	-	-	119	-	-	MPTP abs DR=-;MPTP counter DR=-
CC(=O)Nc1ccc(S(=O)(=O)NCc2ccc(C(=O)NCCN(C)Cc3ccccc3)cc2)cc1	-	.	-	-	.
O=C(CSc1nc2ccccc2o1)c1ccccc1	-	-	-	-	.
Cc1c(Cl)cccc1NC(=S)C(=C([O-])c1ccc(Cl)s1)[n+]1ccccc1	-	-	-	-	.
COc1ccc(N2C[C@H](Cc3ccccc3)[C@@H](CC(=O)Nc3ccccc3)C2=O)cc1	-	.	-	-	.
COc1ccc(-c2csc(NS(=O)(=O)c3ccc([N+](=O)[O-])cc3)n2)cc1	-	-	84	-	78
Cc1noc(-c2ccc(C(F)(F)F)cc2)c1NC(=O)Nc1ccc(Cl)cc1	-	-	75	-	72
Cc1cc(NC(=O)CCSc2ccccc2)ccc1Br	-	-	97	-	84
O=C(CCc1ccc(Oc2cc([N+](=O)[O-])cc([N+](=O)[O-])c2)cc1)Nc1cccc(Cl)c1	-	-	97	-	78
CC(=O)N1CCN(c2ccc([N+](=O)[O-])cc2)CC1	-	-	-	-	.
NC(=O)C1CCN(c2nc(-c3ccc(Br)cc3)cs2)CC1	-	-	-	-	.
O=C(Nc1ccc([N+](=O)[O-])cc1)NN1CCCCCC1	-	-	102	-	87
COc1ccc(CCNC(=O)C2CCN(Cc3nc(-c4ccccc4C)oc3C)CC2)cc1OC	-	-	82	-	-	MPTP abs DR=9.7;MPTP counter DR=23
Cc1nc(Nc2ccccc2)[nH]c(=O)c1CCC(C)C	-	-	57.1	-	58.4
Cn1c(=N)n(CC(O)c2cccc3ccccc23)c2ccccc21 (stereo unspecified)	-	-	90	-	-	MPTP abs DR=3.4;MPTP counter DR=37
CCc1cc(C(=O)Cc2ccc(F)cc2)c(O)cc1O	-	-	68	-	68
COc1cc(NC(=O)COC(=O)CNC(=O)C2CCCCC2)cc(OC)c1	-	-	-	-	.
O=C1C(Cl)=C(NCCCO)C(=O)c2ccccc21	-	-	-	-	.
Cc1cc(/C=N/n2cnnc2)c(C)n1-c1ccc(OCc2ccccc2F)cc1	-	-	98	-	96
CC(C)(C)c1[nH]nc2c1C(c1cccnc1)C(C#N)=C(N)O2 (stereo unspecified)	-	-	-	-	.
Cc1oc(-c2ccc(Cl)cc2)nc1CS(=O)CC(=O)NCCCN1CCN(Cc2ccccc2)CC1 (stereo unspecified)	-	-	63.0	-	53.4
Cc1ccc(Cn2nc(C)c(NC(=O)CSc3nc4c(c(C(F)(F)F)n3)CCc3ccccc3-4)c2C)cc1	-	-	-	-	.
SMILES	SKN-1 inh	ATG4B inh	MPTP inh	MT1-MMP act inh	Rh123 counter	others
COC(=O)CN1C(=O)N/C(=C/c2ccc(OC)cc2)C1=O	-	-	-	-	.
CCN(Cc1ccccc1)S(=O)(=O)c1ccc(C(=O)N(CCCN(C)C)c2nc3cc4c(cc3s2)OCCO4)cc1	-	-	59	-	-
COCCCNC(=O)c1ccccc1Oc1ccccc1	-	-	-	-	.
O=C(Nc1cc(F)ccc1F)N1CCN(c2ccnc3cc(Cl)ccc23)CC1	-	-	59	-	36
CCOc1ccc2nc(SCC(=O)Nc3ccc4c(c3)OCO4)sc2c1	-	-	75	-	69
O=[N+]([O-])c1ccc2nc(-c3ccc(Cl)cc3)[nH]c2c1	-	-	92	-	86
Cc1ccc(S(=O)(=O)/N=C(/Nc2ccc([N+](=O)[O-])cc2[N+](=O)[O-])c2ccccc2)cc1	-	-	86.5	-	92.1
Cc1ccc(C)c(NC(=O)c2ccc(S(=O)(=O)N(C)CC3CCCO3)cc2)c1 (stereo unspecified)	-	-	-	-	.
CC(C)(C)OC(=O)N1CCCC(C(=O)Nc2ccc(C(=O)NC3CC3)cc2)C1 (stereo unspecified)	-	-	168	-	-	MPTP abs DR=-;MPTP counter DR=-
Cc1nc(NC(=O)C2CCCCC2C(=O)O)sc1C (stereo unspecified)	-	-	-	-	.
CCOC(=O)c1ccc(Nc2nnc(C(C)(C)C)c(=O)[nH]2)cc1	36.5	-	92.7	.	83.1
CN(C)c1ccc(C(=O)c2ccccc2)cc1	-	-	-	-	.
CCC1SC(=NC(=O)c2ccc(Cl)c(Cl)c2)NC1=O (stereo unspecified)	-	-	76	-	100
CC(C)(c1ccccc1)c1ccc(OCC(O)CNC2CCN(Cc3ccccc3)CC2)cc1 (stereo unspecified)	-	-	68	-	-
O=C(Cc1ccc(Cl)cc1)Nc1ccc(SC(F)F)cc1	-	-	92.0	-	104.5
O=C(CN1CCN(S(=O)(=O)c2ccccc2F)CC1)N1CCc2ccccc2C1	-	-	-	-	.
Cc1cc(C(=O)NC2CCCc3c2cnn3-c2ccc(C(C)(C)C)cc2)nn1C (stereo unspecified)	-	-	89	-	105
COc1ccc2c(c1)N(C[C@H](C)CN(C)C)c1ccccc1S2	-	-	67	-	-	MPTP abs DR=8.8;MPTP counter DR=-
Cc1ccccc1NC(=O)c1ccc(CN2CCC(Cc3ccccc3)CC2)cc1	-	-	56	-	-	MPTP abs DR=12;MPTP counter DR=36
O=S(=O)(NCc1ccncc1)c1ccc(Br)s1	-	-	62.7	-	96.5
Cc1cc(C(=O)N/N=C/C(Cl)=C/c2ccccc2)c(C)o1	-	-	-	-	.
CC(=O)c1[nH]c(C)c(C(=O)N2CCCC(Nc3ccc(C(C)C)cc3)C2)c1C (stereo unspecified)	-	-	-	-	.
CCOC(=O)c1cc(-c2ccc(C)cc2)n(CCC(=O)N2CCN(c3ccccn3)CC2)c1C	-	-	-	-	.
S=C(NCc1ccc(Cl)cc1)Nc1ccc(Cl)cc1Cl	-	-	100	-	87
O=C(COc1cc(Cl)c(Cl)cc1Cl)Nc1ccncc1	-	-	76	-	88
SMILES	SKN-1 inh	ATG4B inh	MPTP inh	MT1-MMP act inh	Rh123 counter	others
O=C(CCNC(=O)N1CCn2c1nc1ccccc12)NCc1ccccc1Cl	-	-	-	-	.
Cc1[nH]c2ccccc2c1/C=C(\C#N)S(=O)(=O)c1ccccc1	-	-	72	-	61
CC(=O)c1ccc(S(=O)(=O)N2CCC3(CC2)CC(=O)c2ccccc2O3)cc1	-	-	-	-	.
COC(=O)c1ccc(C2N=C(c3cccs3)CC(c3ccccc3O)N2)cc1 (stereo unspecified)	-	-	52	-	88
O=C(CCc1ccccc1)NNC(=S)NC(=O)c1ccccc1	-	-	-	-	.
COc1cc(N=Nc2ccc3ccccc3c2)ccc1O	-	-	-	-	.
CC(C)(C)CC(C)(C)NCC(O)COc1ccc2c(c1)CCC2 (stereo unspecified)	-	-	95	-	-	MPTP abs DR=4.2;MPTP counter DR=48
COc1ccc(CCNC(=O)C2CCN(Cc3nc(-c4ccc(Cl)cc4)oc3C)CC2)cc1OC	-	-	-	-	.
CC(C)CC(NC(=O)OC(C)(C)C)c1cn([C@@H](Cc2ccc(O)cc2)C(=O)N2CCN(C(=O)OC(C)(C)C)CC2)nn1 (stereo partly specified)	-	-	-	-	.

Source: PubChem (Sanford-Burnham Center for Chemical Genomics)
